Bioassay records: PubChem, Broad Institute
Shown are actives, neighbours in structure and some others; about 5.9% of the full set was active somewhere.
T cruzi growth-1 – T. cruzi intracellular proliferation inhibitors, primary screen, cell-based, beta-gal Tulahuen parasites, NIH3T3 host, luminescence. T. cruzi beta-gal in NIH3T3, GalScreen luminescence, 90 h. inhibition, % at 8.34 µM. AID 624255, 2012. 77,000 compounds, 5.9% hits;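 active means mean inhibition above about 93%, with at least 55% of replicates each passing it, limit read from the data, passing the limit was not always enough; inconclusive means only one of those two conditions holds; inactive means neither condition holds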
KDM4C inh – inhibitors of GASC-1 (KDM4C) histone demethylase, primary screen, biochemical, single concentration HTS | Lysine-specific demethylase 4C (Homo sapiens), Q9H3R0 | GST-KDM4C 2-372, H3K9me3 peptide, LANCE TR-FRET | 96,000 compounds, 0.15% hits | inhibition, % at 12.5 µM;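 active means mean replicate inhibition above about 25%, with at least 55% of replicates also reaching it, limit read from the data, passing the limit was not always enough; inconclusive means only one of those two conditions met; inactive means neither condition met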
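Material: GST-tagged GASC-1 (JMJD2C) catalytic fragment, aa 2-372. Input: enzyme final amount 10 nM. Medium: HEPES buffer, pH 7.5, plus ascorbate. Reagent: H3K9me3 peptide substrate, Fe(II), 2-oxoglutarate. Doses: single dose. Times: reaction 30 min RT, detection step 1 h RT. Measured by: LANCE TR-FRET. Evaluation: Fall in 671/618 emission ratio as inhibition.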
Pf Dd2 inh – P. falciparum Dd2 growth inhibitors, primary screen, SYBR Green fluorescence, single dose replicates | 94,000 compounds, 2.3% hits | AID 1159554, 2015 | 72 h; hits give low values | activity change, % at 10 µM; in the data active means activity change below about -80%; inconclusive means no clear call, values can overlap the other calls
IDH1 mut inh – inhibitors of IDH1 R132H reductase, primary screen, biochemical, plate reader, single point; inhibition, % at 10 µM; diaphorase/resazurin fluorescence, 60 min; 70,000 compounds, 0.18% hits; in the data active means inhibition above about 34%; inconclusive means no clear call, values can overlap the other calls; inactive means below about 11%;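 further: 0% = DMSO and 100% = no enzyme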
Target sequence (O75874 whole entry R132H): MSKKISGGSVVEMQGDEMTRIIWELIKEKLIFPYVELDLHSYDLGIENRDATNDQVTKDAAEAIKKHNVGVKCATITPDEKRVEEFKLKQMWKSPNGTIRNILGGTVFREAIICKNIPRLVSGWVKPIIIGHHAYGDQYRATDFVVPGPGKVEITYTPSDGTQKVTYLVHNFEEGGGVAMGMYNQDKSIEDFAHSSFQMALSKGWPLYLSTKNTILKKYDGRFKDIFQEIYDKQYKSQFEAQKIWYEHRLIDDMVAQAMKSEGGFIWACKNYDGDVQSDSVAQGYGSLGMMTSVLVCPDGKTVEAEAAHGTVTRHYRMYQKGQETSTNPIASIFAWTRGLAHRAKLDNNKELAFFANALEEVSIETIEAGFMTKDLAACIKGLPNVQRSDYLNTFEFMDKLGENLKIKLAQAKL
T cruzi growth-2 – T. cruzi intracellular proliferation inhibitors, confirmation, cell-based, NIH3T3 host, beta-gal parasite, luminescence, cherry-pick; shares compounds with T cruzi growth-1; T. cruzi beta-gal in NIH3T3, GalScreen luminescence, 90 h; inhibition, % at 8.35 µM; 5,600 compounds, 72% hits; AID 651739, 2012;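 active means mean replicate inhibition above about 95% and at least 55% of replicates individually reaching it, limit read from the data; inconclusive means only one of the two criteria is met; inactive means neither criterion is met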
T cruzi growth-3 – inhibitors of intracellular T. cruzi replication, confirmation, NIH3T3 host cells, beta-gal parasites, cherry-pick, set 2; 5,600 compounds, 21% hits; AID 651740, 2012; T. cruzi beta-gal in NIH3T3, GalScreen luminescence, 90 h; inhibition, % at 2.09 µM; shares compounds with T cruzi growth-1;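 active means mean inhibition above about 95%, with at least 55% of replicates also reaching it, limit read from the data; inconclusive means meets just one of the two conditions; inactive means meets neither condition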;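 further: plate controls were neutral control median for no effect and positive control median for full effect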
NIH3T3 tox – cytotoxicity in mouse NIH/3T3 fibroblasts, confirmation, cytotoxicity control for T. cruzi proliferation inhibitor project, cell-based, cherry-pick, single point; AID 651742, 2012; NIH/3T3 viability, CellTiter-Glo ATP luminescence, 90 h; cytotoxicity (signal decrease), % at 8.35 µM; 5,600 compounds, 14% hits; shares compounds with T cruzi growth-1;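 active means mean signal decrease across replicates above about 35% based on untreated-well scatter, with enough replicates individually passing, limit read from the data; inconclusive means no rule stated though some were filed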;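 further: 0% = median of neutral control wells and 100% = median of positive control wells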
NIH3T3 tox 2 – NIH/3T3 fibroblast cytotoxicity, confirmation, cytotoxicity control, cell-based, cherry-pick, single point, set 2. shares compounds with T cruzi growth-1. NIH/3T3 viability, CellTiter-Glo ATP luminescence, 90 h. inhibition, % at 24.9 µM. 5,600 compounds, 56% hits;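 active means mean loss of cell viability signal at or above a set limit, and enough replicates individually reaching it; inconclusive means meets only the mean limit or only the replicate share; inactive means meets neither condition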;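 further: 0% = median of neutral control wells and 100% = median of positive control wells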
An asterisk follows results filed as active; ? = inconclusive; . = no result shown.

SMILES | T cruzi growth-1 | KDM4C inh | Pf Dd2 inh | IDH1 mut inh | T cruzi growth-2 | T cruzi growth-3 | NIH3T3 tox | NIH3T3 tox 2
C[C@H]1CN([C@@H](C)CO)S(=O)(=O)c2ccc(C3=CCCC3)cc2O[C@@H]1CN(C)S(=O)(=O)c1ccc(F)cc1 | 123* | 1 | -42 | . | 97* | 101* | 45* | 10
CN(C)CC(=O)N1CC[C@H]2[C@@H]1c1cc(-c3ccccc3F)ccc1N(C)[C@H]2CO | 23 | 2 | 22 | . | . | . | . | .
C[C@H](CO)N1C[C@H](C)[C@H](CN(C)C(=O)Nc2ccc(F)cc2)Oc2cc(-c3ccncc3)ccc2S1(=O)=O | 93 | -2 | -48 | . | . | . | . | .
Cc1cc(Cl)ccc1NC(=O)Cn1cnc2sc(C)c(-c3ccc(F)cc3)c2c1=O | . | . | . | 0 | . | . | . | .
Cc1ccc(S(=O)(=O)N(C)C[C@H]2Oc3cc(C4=CCCC4)ccc3S(=O)(=O)N([C@H](C)CO)C[C@H]2C)cc1 | . | 2 | -22 | 0 | . | . | . | .
C[C@H](CO)N1C[C@H](C)[C@@H](CN(C)C(=O)C2CCC2)Oc2ncc(/C=C/c3ccccc3)cc2C1=O | 59 | 0 | -64 | 0 | . | . | . | .
CCn1c(SCC(=O)Nc2c(C)cccc2C)nnc1-c1cnccn1 | . | . | . | 0 | . | . | . | .
CCCN(C)C[C@H]1Oc2cc(C#Cc3cccc(F)c3)ccc2S(=O)(=O)N([C@H](C)CO)C[C@@H]1C | 110* | 0 | . | 1 | 112* | 56 | 1 | 104*
C[C@@H]1CN([C@H](C)CO)C(=O)c2cc(C#Cc3ccccn3)cnc2O[C@H]1CN(C)Cc1cncnc1 | 104* | 1 | 10 | 0 | 107* | 55 | 13 | 18
C[C@@H]1CCCCO[C@@H](CN(C)S(=O)(=O)c2ccc(Cl)cc2)[C@H](C)CN([C@H](C)CO)C(=O)c2cc(NS(=O)(=O)c3ccc(F)cc3)ccc2O1 | 61 | 1 | -60 | 0 | . | . | . | .
C[C@@H]1CN([C@H](C)CO)S(=O)(=O)c2ccc(-c3cccc(F)c3)cc2O[C@@H]1CN(C)S(=O)(=O)c1ccccc1 | 114* | -1 | -33 | 0 | 97* | 84 | 26 | 54*
C[C@@H]1CN([C@H](C)CO)S(=O)(=O)c2ccc(-c3cncnc3)cc2O[C@H]1CN(C)Cc1ccccc1 | ? | 2 | -34 | 0 | 91 | 64 | 52* | 68*
COc1ccc(S(=O)(=O)N2CC[C@H]3[C@@H](CO)N(C)c4ccc(-c5ccccc5F)cc4[C@H]32)cc1 | 114* | 0 | -48 | . | 112* | 86 | 17 | 25
CC(C)CC#Cc1cnc2c(c1)C(=O)N([C@@H](C)CO)C[C@@H](C)[C@@H](CN(C)Cc1ccccc1F)O2 | ? | -4 | -20 | -2 | 107* | 89 | ? | 32*
CCCC#Cc1ccc2c(c1)O[C@H](CN(C)Cc1ccncc1)[C@@H](C)CN([C@@H](C)CO)S2(=O)=O | 121* | 22 | -74 | 1 | 106* | 101* | 42* | 104*
COc1ccc(NC(=O)Nc2ccc3c(c2)[C@@H]2C[C@@H](CC(=O)NCCc4ccccc4)O[C@H](CO)[C@@H]2O3)cc1 | 133* | -9 | -11 | 0 | 105* | 64 | -17 | -5
